How the values were obtained:
L1210 [1] = assay: Antitumor activity in the mice with intraperitoneal implanted L1210 lymphoid leukemia at the dose of 50 mg/kg/day x 5 was determined as mean survival of treated group compared to untreated; 13.5/9; type: functional, Mus musculus
Method in brief: (§1)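 C3D2F1/J female mice (C3H/HeJ female × DBA/2J male), groups of six to eight, average weight 25 g. Inoculated ip with 1 × 10^6 L1210 ascites cells taken from DBA/2Ha donor mice bearing 3-5 day old tumors. Compounds were dissolved in 0.154 N NaOH, neutralized with 0.154 N HCl (final 0.9% NaCl), and given ip daily for 5 days from 24 h post-implant. Median survival T/C; ILS = (T/C − 1) × 100; 30-day survivors counted.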

L1210 [2] = assay: Antitumor activity in the mice with intraperitoneal implanted L1210 lymphoid leukemia at the dose of 100 mg/kg/day x 5 was determined as mean survival of treated group compared to untreated; 9.5/9; type: functional, Mus musculus; method in brief: as §1
L1210 [3] = assay: Antitumor activity in the mice with intraperitoneal implanted L1210 lymphoid leukemia at the dose of 25 mg/kg/day x 5 was determined as mean survival of treated group compared to untreated; 11.5/9; type: functional, Mus musculus; method in brief: as §1
L1210 [4] = assay: Antitumor activity in the mice with intraperitoneal implanted L1210 lymphoid leukemia at the dose 100 mg/kg/day x 5 was determined as percentage increase in the life span as compared with control tumor bearers; type: functional; settings: Mus musculus, L1210, ip
Method in brief: (§2)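 Female C3D2F1/J mice (C3H/HeJ × DBA/2J), groups of six to eight, average weight 25 g. Each mouse got 1 × 10^6 L1210 ascites cells ip, taken from DBA/2Ha donor mice bearing 3-5 day tumors. Compound was dissolved in 0.154 N NaOH and neutralized with 0.154 N HCl (final 0.9% NaCl). Dosed ip daily ×5, starting 24 h after implant. Recorded body weight change on day 8, survival range, median survival and 30-day survivors. ILS = (T/C − 1) × 100.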

L1210 [5] = assay: In Vitro evaluation for the antiproliferative activity by observing the growth inhibition of L1210 lymphoid leukemia cells in culture at 72 hour; type: functional, Mus musculus
Method in brief: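 Growth of L1210 lymphoid leukemia cells in culture measured by Trypan blue exclusion of viable cells after 72 h of drug exposure. ED50 is the concentration giving 50% growth inhibition. In some runs the compound was first preincubated in medium at 37 °C for 24 or 48 h before the assay.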

L1210 [6] = assay: Antitumor activity in mice with intraperitoneal implanted L1210 lymphoid leukemia at the dose 100 mg/kg/day x 5 was determined as weight change (g/mouse) on 8th day; type: functional
Method in brief: (§3)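 C3D2F1/J female mice (C3H/HeJ × DBA/2J), groups of six to eight, average 25 g, inoculated ip with 1 × 10^6 L1210 ascites cells taken from DBA/2Ha donor mice carrying 3-5 day tumors. Compound dissolved in 0.154 N NaOH, then neutralized with 0.154 N HCl to give 0.9% NaCl. Given ip daily for 5 consecutive days starting 24 h after implantation. Body weight change per mouse recorded on day 8.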

L1210 [7] = assay: Antitumor activity in mice with intraperitoneal implanted L1210 lymphoid leukemia at the dose 25 mg/kg/day x 5 was determined as weight change (g/mouse) on 8th day; type: functional; method in brief: as §3
L1210 [8] = assay: Antitumor activity in mice with intraperitoneal implanted L1210 lymphoid leukemia at the dose 50 mg/kg/day x 5 was determined as weight change (g/mouse) on 8th day; type: functional; method in brief: as §3
L1210 [9] = assay: Antitumor activity in the mice with intraperitoneal implanted L1210 lymphoid leukemia at the dose 100 mg/kg/day x 5 was determined and number of animals survived on 30 th day were reported; 0/8; type: functional, Mus musculus; method in brief: as §2
L1210 [10] = assay: Antitumor activity in the mice with intraperitoneal implanted L1210 lymphoid leukemia at the dose 25 mg/kg/day x 5 was determined and number of animals survived on 30 th day were reported; 0/8; type: functional, Mus musculus; method in brief: as §2
L1210 [11] = assay: Antitumor activity in the mice with intraperitoneal implanted L1210 lymphoid leukemia at the dose 50 mg/kg/day x 5 was determined as Survival time in days; Range is 10-17 days; type: functional, Mus musculus; method in brief: as §2
L1210 [12] = assay: Antitumor activity in the mice with intraperitoneal implanted L1210 lymphoid leukemia at the dose 50 mg/kg/day x 5 was determined and number of animals survived on 30 th day were reported; 0/8; type: functional, Mus musculus; method in brief: as §2
L1210 [13] = assay: Antitumor activity in the mice with intraperitoneal implanted L1210 lymphoid leukemia at the dose 50 mg/kg/day x 5 was determined as percentage increase in the life span as compared with control tumor bearers; type: functional; settings: Mus musculus, L1210, ip; method in brief: as §1
L1210 [14] = assay: Antitumor activity in the mice with intraperitoneal implanted L1210 lymphoid leukemia at the dose 100 mg/kg/day x 5 was determined as Survival time in days; Range is 8-13 days; type: functional, Mus musculus; method in brief: as §2
L1210 [15] = assay: Antitumor activity in the mice with intraperitoneal implanted L1210 lymphoid leukemia at the dose 25 mg/kg/day x 5 was determined as Survival time in days; Range is 7-15 days; type: functional, Mus musculus; method in brief: as §2
L1210 [16] = assay: Antitumor activity in the mice with intraperitoneal implanted L1210 lymphoid leukemia at the dose 25 mg/kg/day x 5 was determined as percentage increase in the life span as compared with control tumor bearers; type: functional; settings: Mus musculus, L1210, ip; method in brief: as §2
L1210 [17] = assay: Antitumor activity in the mice with intraperitoneal implanted L1210 lymphoid leukemia at the dose of 50 mg/kg/day x 5 was determined as mean survival of treated group compared to untreated; 24/8; type: functional, Mus musculus
L1210 [18] = assay: Antitumor activity in the mice with intraperitoneal implanted L1210 lymphoid leukemia at the dose of 25 mg/kg/day x 5 was determined as mean survival of treated group compared to untreated; 16.5/8.5; type: functional, Mus musculus; method in brief: as §1
L1210 [19] = assay: Antitumor activity in mice with intraperitoneal implanted L1210 lymphoid leukemia at the dose 75 mg/kg/day x 5 was determined as weight change (g/mouse) on 8th day; type: functional; method in brief: as §3
L1210 [20] = assay: Antitumor activity in the mice with intraperitoneal implanted L1210 lymphoid leukemia at the dose of 75 mg/kg/day x 5 was determined as mean survival of treated group compared to untreated; 17/8.5; type: functional, Mus musculus
L1210 [21] = assay: Antitumor activity in the mice with intraperitoneal implanted L1210 lymphoid leukemia at the dose 50 mg/kg/day x 5 was determined as Survival time in days; Range is 15-42 days; type: functional, Mus musculus; method in brief: as §2
L1210 [22] = assay: Antitumor activity in the mice with intraperitoneal implanted L1210 lymphoid leukemia at the dose 75 mg/kg/day x 5 was determined as Survival time in days; Range is 12-21 days; type: functional, Mus musculus; method in brief: as §1
L1210 [23] = assay: Antitumor activity in the mice with intraperitoneal implanted L1210 lymphoid leukemia at the dose 50 mg/kg/day x 5 was determined and number of animals survived on 30 th day were reported; 2/8; type: functional, Mus musculus; method in brief: as §2
L1210 [24] = assay: Antitumor activity in the mice with intraperitoneal implanted L1210 lymphoid leukemia at the dose 75 mg/kg/day x 5 was determined and number of animals survived on 30 th day were reported; 0/8; type: functional, Mus musculus; method in brief: as §1
L1210 [25] = assay: Antitumor activity in the mice with intraperitoneal implanted L1210 lymphoid leukemia at the dose 75 mg/kg/day x 5 was determined as percentage increase in the life span as compared with control tumor bearers; type: functional; settings: Mus musculus, L1210, ip; method in brief: as §1
L1210 [26] = assay: Antitumor activity in the mice with intraperitoneal implanted L1210 lymphoid leukemia at the dose 25 mg/kg/day x 5 was determined as Survival time in days; Range is 14-18 days; type: functional, Mus musculus; method in brief: as §2

In the case of `C[C@@H]1C[C@H]2[C@@H]3CCC4=CC(=O)C=C[C@]4(C)[C@@]3(F)[C@@H](O)C[C@]2(C)[C@@]1(O)C(=O)COP(=O)(O)OC[C@H]1O[C@@H](n2ccc(N)nc2=O)[C@@H](O)[C@@H]1O`, the T/C (L1210 [1]) is reported as 13.5, the T/C (L1210 [2]) is reported as 9.5 and the T/C (L1210 [3]) is reported as 11.5. The ILS at 100 mg/kg/day (L1210 [4]) was 6%, the “ED 50” value (L1210 [5]) was 80 nM and the Weight change (L1210 [6]) was -2.02 g mouse-1. The Weight change (L1210 [7]) was -1.25 g mouse-1, the Weight change (L1210 [8]) was -1.05 g mouse-1 and the Survivors (L1210 [9]) was 0. It also gave a Survivors (L1210 [10]) of 0, a Survival time (L1210 [11]) of 10 days and a Survivors (L1210 [12]) of 0. For the same compound, the ILS at 50 mg/kg/day (L1210 [13]) was 50%, the Survival time (L1210 [14]) was 8 days and the Survival time (L1210 [15]) was 7 days. The ILS at 25 mg/kg/day (L1210 [16]) was 28%.
`C[C@]12C[C@H](O)[C@H]3[C@@H](CCC4=CC(=O)CC[C@@]43C)[C@@H]1CC[C@@H]2C(=O)COP(=O)(O)OC[C@H]1O[C@@H](n2ccc(N)nc2=O)[C@@H](O)[C@@H]1O` gave a T/C (L1210 [17]) of 24, a T/C (L1210 [18]) of 16.5 and a Weight change (L1210 [19]) of -0.59 g mouse-1. The “ED 50” value (L1210 [5]) was 90 nM, the T/C (L1210 [20]) was 17 and the Weight change (L1210 [7]) was 0.06 g mouse-1. The Weight change (L1210 [8]) was -1.24 g mouse-1, the Survivors (L1210 [10]) was 0 and the Survival time (L1210 [21]) was 15 days. It also gave a Survival time (L1210 [22]) of 12 days, a Survivors (L1210 [23]) of 2 and a Survivors (L1210 [24]) of 0. The ILS at 50 mg/kg/day (L1210 [13]) was 200%, the ILS at 75 mg/kg/day (L1210 [25]) was 100% and the Survival time (L1210 [26]) was 14 days. For the same compound, the ILS at 25 mg/kg/day (L1210 [16]) was 94%.

Reference: ChEMBL document CHEMBL1121364, “Nucleoside conjugates as potential antitumor agents. 3. Synthesis and antitumor activity of 1-(beta-D-arabinofuranosyl)cytosine conjugates of corticosteroids” (1980)
